Measured values: ChEMBL document CHEMBL4229369, “Design, synthesis and antitubercular evaluation of benzothiazinones containing a piperidine moiety” (Eur J Med Chem, 2018)
Converted amounts (≈) assume the structure as drawn.

Key:
Assay type in all cases: functional
[1] = system: Mycobacterium tuberculosis; test: Antitubercular activity against multi-drug resistant Mycobacterium tuberculosis
Outline: (§1)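 Inoculum grown to late log phase in Middlebrook 7H9 with 0.2% glycerol, 0.05% Tween 80 and 10% ADC, then washed in PBS, filtered through 8 µm to remove clumps and frozen at -80 °C. Twofold compound dilutions in 7H9-ADC-TG with 2 × 10⁵ CFU per well, 37 °C. Alamar blue and Tween 80 added on day 7, read after 16-24 h (ex 530/em 590 nm). MIC is the lowest concentration giving ≥90% fluorescence reduction versus bacterium-only controls.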

[2] = system: Mycobacterium tuberculosis; test: Antitubercular activity against multi-drug resistant Mycobacterium tuberculosis isolate 16995 after 7 days by Alamar blue assay; details: isolate 16995, 168 h; outline: as §1
[3] = system: Mycobacterium tuberculosis; test: Antitubercular activity against multi-drug resistant Mycobacterium tuberculosis isolate 16883 after 7 days by Alamar blue assay; details: isolate 16883, 168 h; outline: as §1

How did the MIC [1] turn out when `CN(CC1CCCCC1)C1CCN(c2nc(=O)c3cc(C(F)(F)F)cc([N+](=O)[O-])c3s2)CC1` was run?
The MIC was 0.016 µg/mL (≈ 0.033 µM).

Which results are given for `O=c1nc(N2CCC(CN3CCC(C(F)(F)F)CC3)CC2)sc2c([N+](=O)[O-])cc(C(F)(F)F)cc12`?
MIC90 [2]: < 0.016 µg/mL; MIC90 [3]: < 0.016 µg/mL

What does the source list for `NNC(=O)c1ccncc1` [ISONIAZID]?
MIC90 [2]: > 40 µg/mL; MIC90 [3]: > 40 µg/mL

With `O=c1nc(N2CCN(CC3CCCCC3)CC2)sc2c([N+](=O)[O-])cc(C(F)(F)F)cc12` [MACOZINONE] as the compound, how does the MIC90 [2] read?
Its MIC90 is less than 0.016 µg/mL.

What about the MIC90 [3] of the same compound?
Its MIC90 is less than 0.016 µg/mL.

What does the source list for `CO[C@H]1/C=C/O[C@@]2(C)Oc3c(C)c(O)c4c(O)c(c(/C=N/N5CCN(C)CC5)c(O)c4c3C2=O)NC(=O)/C(C)=C\C=C\[C@H](C)[C@H](O)[C@@H](C)[C@@H](O)[C@@H](C)[C@H](OC(C)=O)[C@@H]1C` [RIFAMPIN]?
MIC90 [2]: > 40 µg/mL; MIC90 [3]: > 40 µg/mL
